Some results are limits rather than exact numbers.

Our source for the EC50 and Emax values is ChEMBL document CHEMBL1155331, “Synthesis and SAR of a novel positive allosteric modulator (PAM) of the metabotropic glutamate receptor 4 (mGluR4)” (Bioorg Med Chem Lett, 2009).

Assay [1] deals with T1, Metabotropic glutamate receptor 4 (Homo sapiens, UniProt Q14833). Put plainly: Allosteric modulator activity at human mGlu4 receptor expressed in CHO cells coexpressing Gqi5 assessed as effect on calcium flux. In kind it is functional, cell-based. In general terms: Calcium flux is commonly read through the fluorescence of an indicator in the cells.
T1 sequence (Q14833 whole entry): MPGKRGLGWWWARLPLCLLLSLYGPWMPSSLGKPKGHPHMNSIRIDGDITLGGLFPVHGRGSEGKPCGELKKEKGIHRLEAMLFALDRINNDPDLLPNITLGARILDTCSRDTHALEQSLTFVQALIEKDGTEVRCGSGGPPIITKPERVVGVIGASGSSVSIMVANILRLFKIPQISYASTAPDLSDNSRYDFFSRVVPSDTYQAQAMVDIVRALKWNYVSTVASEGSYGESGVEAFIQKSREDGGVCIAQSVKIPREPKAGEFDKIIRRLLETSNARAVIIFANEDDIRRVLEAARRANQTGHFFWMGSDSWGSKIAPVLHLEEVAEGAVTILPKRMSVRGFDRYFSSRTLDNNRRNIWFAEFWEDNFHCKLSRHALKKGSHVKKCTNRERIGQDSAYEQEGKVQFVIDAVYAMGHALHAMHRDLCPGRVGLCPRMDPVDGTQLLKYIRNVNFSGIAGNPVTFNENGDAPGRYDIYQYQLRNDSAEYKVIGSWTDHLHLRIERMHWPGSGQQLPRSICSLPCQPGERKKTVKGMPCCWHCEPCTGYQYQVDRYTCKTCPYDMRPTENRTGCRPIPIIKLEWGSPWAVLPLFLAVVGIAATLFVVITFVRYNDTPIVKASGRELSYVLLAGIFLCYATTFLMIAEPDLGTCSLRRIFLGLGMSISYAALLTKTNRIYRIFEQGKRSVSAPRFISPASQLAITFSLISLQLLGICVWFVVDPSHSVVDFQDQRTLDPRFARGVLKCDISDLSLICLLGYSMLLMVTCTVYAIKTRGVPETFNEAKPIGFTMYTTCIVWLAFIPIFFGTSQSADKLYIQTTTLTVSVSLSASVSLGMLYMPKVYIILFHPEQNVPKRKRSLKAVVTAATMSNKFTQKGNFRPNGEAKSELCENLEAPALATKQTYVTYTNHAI
The target of assay [2] is T1, Metabotropic glutamate receptor 4. Nature of the assay: Allosteric modulator activity at human mGlu4 receptor expressed in CHO cells coexpressing Gqi5 assessed as effect on calcium flux in relative to glutamate. The format is functional, cell-based. In a few lines: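 hmGluR4/Gqi5 stably transfected CHO cells, 30,000/well, grown overnight at 37 °C, 5% CO2; loaded with 1 μM Fluo-4 AM for 45 min at 37 °C in HBSS/20 mM HEPES/2.5 mM probenecid. Baseline fluorescence read (ex 470, em 540 nm); compound preincubated ~2.5 min, then glutamate EC20, then EC80 2 min later. Ca2+ flux read; 10-point 1:3 concentration-response curves.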

For the compound `Cc1ccc(NC(=O)[C@H]2CCCC[C@H]2C(=O)O)cc1C`, in assay [1] (cho), the EC50 entry is recorded as “Not Active”.

With `O=C(Nc1cc(Cl)cc(Cl)c1)[C@H]1CCCC[C@H]1c1nsc(=O)[nH]1`, the EC50 result in assay [1] (cho) is reported as “Not Active”.

As to `NC(=O)[C@@H]1CC=CC[C@@H]1C(=O)Nc1cc(Cl)cc(Cl)c1`, the EC50 in assay [1] (read-out: EC50) is 3.1 µM. Also, the Emax in assay [2] turned out to be 94%.

Regarding `O=C(Nc1cc(Cl)cc(Cl)c1)[C@H]1CCCC[C@H]1C(=O)NC1CC1`, the EC50 result in assay [1] (cho) is on record as “Not Active”. Take `CC1(C)[C@H](C(=O)Nc2cc(Cl)cc(Cl)c2)[C@@H]1C(=O)O`: the EC50 entry in assay [1] (cho) is given as “Not Active”. Same read-out and setting: the entry for `CC1=CC[C@H](C(=O)Nc2cc(Cl)cc(Cl)c2)[C@H](C(=O)O)C1` is “Not Active”; for `O=C(O)[C@@H]1CCC[C@H](C(=O)Nc2cc(Cl)cc(Cl)c2)C1` it is “Not Active”. Still for that read-out and setting: the entry for `O=C(Nc1cc(Cl)cc(Cl)c1)[C@@H]1[C@H](C(=O)O)[C@@H]2C=C[C@H]1C2` is “Not Active”; for `O=C(Nc1cc(Cl)cc(Cl)c1)[C@@H]1[C@H](C(=O)O)[C@H]2C=C[C@@H]1C2` it is “Not Active”; for `O=C(Nc1cc(F)cc(F)c1)[C@H]1CCCC[C@H]1C(=O)O` it is “Not Active”.

As for `O=C1[C@H]2CCCC[C@H]2C(=O)N1c1cc(Cl)cc(Cl)c1`, the EC50 in assay [1] (read-out: EC50) was 3.3 µM. Further, the Emax in assay [2] is 152%.

On to `CCCNC(=O)[C@@H]1CCCC[C@@H]1C(=O)Nc1cc(Cl)cc(Cl)c1`, for which, in assay [1] (read-out: EC50), the EC50 amounted to 9.6 µM. Moreover, in assay [2], the Emax was determined as 57%.

In the case of `NC(=O)[C@@H]1CCCC[C@@H]1C(=O)Nc1cc(Cl)cc(Cl)c1`, the half-maximal effective concentration (EC50) in assay [1] (read-out: EC50) stood at 0.95 µM. Further, the Emax in assay [2] is 104%. For `O=C(Nc1cc(Cl)cc(Cl)c1)[C@H]1CCCC[C@H]1C(=O)NCC1CC1`, in that order: 10 µM and 80%. For `O=C(Nc1ccccc1)[C@H]1CCCC[C@H]1C(=O)O` the same measures were > 10 µM and 39%. Regarding `Cc1nc(NC(=O)[C@H]2CCCC[C@H]2C(=O)O)nn1C`, the concentration giving a half-maximal response (EC50) entry in assay [1] (cho) was “Not Active”. Still for that read-out and setting: the same measure for `O=C(Nc1ccc(F)c(F)c1)[C@H]1CCCC[C@H]1C(=O)O`: “Not Active”; for `O=C(Nc1ccccn1)[C@H]1CCCC[C@H]1C(=O)O`: “Not Active”; for `O=C(NN1CCOCC1)[C@H]1CCCC[C@H]1C(=O)O`: “Not Active”.

With `CN(C)C(=O)[C@@H]1CCCC[C@@H]1C(=O)Nc1cc(Cl)cc(Cl)c1`, the EC50 result in assay [1] (cho) is “Not Active”. Still for that read-out and setting: the same measure for `O=C(O)C1CCCN(C(=O)Nc2cc(Cl)cc(Cl)c2)C1` (stereo not given): “Not Active”. The same measure, in the same setting: the entry for `O=C(O)CCC(=O)Nc1cc(Cl)cc(Cl)c1` is “Not Active”; for `O=C(NC1CCCCC1)[C@H]1CCCC[C@H]1C(=O)O` it is “Not Active”. As to `O=C(Nc1cc(F)cc(Cl)c1)[C@H]1CCCC[C@H]1C(=O)O`, the EC50 in assay [1] (read-out: EC50) was 2 µM. In addition, in assay [2], the Emax came out at 138%. In the case of `O=C(Nc1cc(Cl)cc(Cl)c1)[C@H]1CC[C@H]1C(=O)O` (single isomer, unassigned), in assay [1] (cho), the EC50 result is listed as “Not Active”. On the same count and under the same terms, the entry for `O=C(Nc1cc(Cl)cc(Cl)c1)[C@H]1CCCC[C@H]1C(=O)NC1CCCC1` is “Not Active”.

As to `O=C(Nc1cc(C(F)(F)F)cc(C(F)(F)F)c1)[C@H]1CCCC[C@H]1C(=O)O`, the half-maximal effective concentration (EC50) entry in assay [1] (cho) is listed as “Not Active”. On the same count and under the same terms, the same measure for `O=C(NCc1ccccc1)[C@H]1CCCC[C@H]1C(=O)O`: “Not Active”. Consider `N#C[C@@H]1CCCC[C@@H]1C(=O)Nc1cc(Cl)cc(Cl)c1`, for which the concentration for a half-maximal effect (EC50) in assay [1] (read-out: EC50) was found to be 2 µM. Also, the maximal response (Emax) in assay [2] was 55%. For `O=C(Nc1cc(Cl)cc(Cl)c1)[C@H]1CCCC[C@H]1c1nnn[nH]1`, in that order: > 10 µM and 152%. For `CNC(=O)[C@@H]1CCCC[C@@H]1C(=O)Nc1cc(Cl)cc(Cl)c1` the same measures were 10 µM and 106%. Take `O=C(Nc1cccc(Br)c1)[C@H]1CCCC[C@H]1C(=O)O`: the EC50 result in assay [1] (cho) is on record as “Not Active”. Consider `O=C(Nc1cc(Cl)cc(Cl)c1)[C@H]1CC=CC[C@H]1C(=O)O`, for which the EC50 in assay [1] (read-out: EC50) was determined as 2.7 µM. Further, the maximal response (Emax) in assay [2] was found to be 150%. As to `O=C(Nc1cc(Cl)cc(Cl)c1)[C@H]1CCCC[C@H]1C(=O)N1CCOCC1`, the EC50 result in assay [1] (cho) was “Not Active”. The same measure, in the same setting: the entry for `Cc1cc(C)cc(NC(=O)[C@H]2CCCC[C@H]2C(=O)O)c1` is “Not Active”. `O=C(Nc1cc(Cl)cc(Cl)c1)[C@H]1CCCC[C@H]1C(=O)O` (relative stereo): the EC50 in assay [1] (read-out: EC50) amounted to 0.74 µM. For the same compound, the Emax in assay [2] turned out to be 127%. In the case of `O=C(Nc1cc(Cl)cc(Cl)c1)[C@H]1CCC[C@H]1C(=O)O`, the EC50 result in assay [1] (cho) is “Not Active”. Regarding `O=C(NC1CCC1)[C@H]1CCCC[C@H]1C(=O)O`, the EC50 entry in assay [1] (cho) is recorded as “Not Active”.

What is called EC50 is the concentration that produces a half-maximal response. One may read the Emax as the greatest response seen or fitted, relative to the assay's reference.
